Measured values published in ChEMBL document CHEMBL1124926, “Structure-activity relationships of antifilarial antimycin analogues: a multivariate pattern recognition study” (J Med Chem, 1990).

Legend:
Acanthocheilonema viteae = test: In vitro macrofilaricidal activity against Dipetalonema viteae was determined using the leakage of incorporated radiolabeled adenine method.; type: functional, organism-based
Outline: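 D. viteae adult females were labelled with radiolabelled adenine, then exposed for 120 h to concentrations descending from 10 μM in serum-free Eagle's minimal essential medium. Viability was scored as leakage of incorporated label into the medium, and the EC50 was the concentration releasing 50% of the adenine taken up.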

Brugia pahangi [1] = test: (§1) In vivo percent reduction of Brugia pahangi worm in gerbils; type: functional; set-up: concentration or dose not given beside the values
Outline: (§2)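 Animals were autopsied 35 days after the final dose, and worm recoveries were compared with those from untreated controls.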

[2] = Negative log transformed activity; type: ADME; set-up: unit not given here
Brugia pahangi [3] = test: In vivo percent reduction of Brugia pahangi worm in gerbils; Some toxicity; type: functional; outline: as §2
Brugia pahangi [4] = test: as §1; type: functional; outline: as §2

SMILES	-Log activity [2]	EC50 (Acanthocheilonema viteae) [nM]	Worm reduction (Brugia pahangi [1]) [%]	Worm reduction (Brugia pahangi [3]) [%]	Worm reduction (Brugia pahangi [4]) [%]
CCCCCCCCCCCCCCCCNC(=O)c1cccc([N+](=O)[O-])c1O	-0.04	1100			
C[S+]([O-])c1ccc(O)c(C(=O)Nc2ccc(Oc3ccc(Cl)cc3)c(Cl)c2)c1 (centres undefined)	-0.88	7500	84		
CCCCCCCCNC(=O)c1cccc(NC=O)c1O	-0.41	2600			
CSc1ccc(O)c(C(=O)Nc2ccc(Oc3ccc(Cl)cc3)c(Cl)c2)c1	0.32	480	58		
O=C(Nc1ccc(C(O)c2ccccc2)cc1)c1cc([N+](=O)[O-])ccc1O (centres undefined)	-1	> 10000	39		
CCCCCCCCCCCCCCNC(=O)c1cccc([N+](=O)[O-])c1O	0.82	152			
CCCCCCCCCCCCCCNC(=O)c1cc(Cl)cc([N+](=O)[O-])c1O	1.36	43.5			
CCCCCCCCCCCCCCNC(=O)c1cccc(NC(C)=O)c1O	-0.9	8000			
CS(=O)(=O)c1cccc(C(=O)Nc2ccc(Oc3ccc(Cl)cc3)c(Cl)c2)c1O	0.3	500	42		
CC(C)(C)c1ccc(NC(=O)c2cc([N+](=O)[O-])ccc2O)cc1	0.23	590	44		
CCCCCCNC(=O)c1cccc(NC=O)c1O	-1	> 10000			
CCCCCCCCCCCCCCNC(=O)c1cc([N+](=O)[O-])ccc1O	0.89	128			
CCCCCCCCCCCCNC(=O)c1cc([N+](=O)[O-])ccc1O	1.41	39	0		
CCCCCCCCCCCCCCNC(=O)c1cccc(NC=O)c1O	-0.85	7000			80
CSc1cccc(C(=O)Nc2ccc(Oc3ccc(Cl)cc3)c(Cl)c2)c1O	0.42	380	52		
O=CNc1cccc(C(=O)Nc2ccc(Oc3ccc(Cl)cc3)c(Cl)c2)c1O	-0.38	2400			
O=C(c1ccc(Cl)cc1)c1cc([N+](=O)[O-])ccc1O	0.48	330	61		

The next lines start with results.

-Log activity [2]	SMILES	EC50 (Acanthocheilonema viteae) [nM]	Worm reduction (Brugia pahangi [1]) [%]	Worm reduction (Brugia pahangi [3]) [%]	Worm reduction (Brugia pahangi [4]) [%]
1.02	O=C(Nc1ccc(Oc2ccc(C(F)(F)F)cc2)cc1)c1cc([N+](=O)[O-])ccc1O	95	72		
1.03	O=C(Nc1ccc(Oc2cccc(C(F)(F)F)c2)cc1)c1cc([N+](=O)[O-])ccc1O	94	80		
1.84	N#Cc1ccc(O)c(C(=O)Nc2ccc(Oc3ccc(Cl)cc3)c(Cl)c2)c1	14.5	17		
1.07	O=C(Nc1ccc(Oc2cccc(C(F)(F)F)c2)c(Cl)c1)c1cc([N+](=O)[O-])ccc1O	85	74		
1.55	O=C(Nc1ccc(Oc2ccc(SC(F)(F)F)cc2)c(Cl)c1)c1cc([N+](=O)[O-])ccc1O	28		85	
1.36	O=C(Nc1ccc(Sc2ccc(Cl)cc2)c(Cl)c1)c1cc([N+](=O)[O-])ccc1O	44	70		
0.43	O=C(Nc1ccc(Nc2ccc(Cl)cc2)c(Cl)c1)c1cc([N+](=O)[O-])ccc1O	370	48		
0.77	COc1ccc(Oc2ccc(NC(=O)c3cc([N+](=O)[O-])ccc3O)cc2Cl)cc1	170	61		
0.82	O=C(Nc1ccc(Oc2ccc(Cl)cc2)c(Cl)c1)c1cccc([N+](=O)[O-])c1O	150			
1.13	O=C(Nc1ccc(C(=O)c2ccc(Cl)cc2)c(Cl)c1)c1cc([N+](=O)[O-])ccc1O	74	14		
0.92	O=C(Nc1ccc(Oc2ccc([N+](=O)[O-])cc2Cl)cc1)c1cc([N+](=O)[O-])ccc1O	120	70		
0.1	O=C(Nc1ccc(Oc2ccccc2)cc1)c1cc([N+](=O)[O-])ccc1O	800	89		
1.4	O=C(Nc1ccc(Oc2ccc(Cl)cc2)c(Cl)c1)c1cc([N+](=O)[O-])ccc1O	40	80.6		
0	CS(=O)(=O)c1ccc(O)c(C(=O)Nc2ccc(Oc3ccc(Cl)cc3)c(Cl)c2)c1	1000	28		
